Experimental data: ChEMBL document CHEMBL3045504, “Activity of 1,4-benzoquinones against formosan subterranean termites (Coptotermes formosanus)” (2008)

Columns and labels:
Format in all cases: functional
Coptotermes formosanus [1] = experiment: Termiticidal activity against Coptotermes formosanus placed on 1 % wt/wt compound treated filter paper assessed as termite mortality measured 21 days post compound exposure
Coptotermes formosanus [2] = experiment: Termiticidal activity against Coptotermes formosanus placed on 1 % wt/wt compound treated filter paper assessed as termite mortality measured 11 days post compound exposure
Coptotermes formosanus [3] = experiment: Termiticidal activity against Coptotermes formosanus placed on 1 % wt/wt compound treated filter paper assessed as termite mortality measured 3 days post compound exposure
Coptotermes formosanus [4] = experiment: Antifeedant activity against Coptotermes formosanus placed on 1 % wt/wt compound treated filter paper assessed as filter paper consumption measured 21 days post compound exposure (reference value: 85 +/- 15.1 mg)
Coptotermes formosanus [5] = experiment: Antifeedant activity against Coptotermes formosanus placed on 1 % wt/wt compound treated filter paper assessed as filter paper consumption measured 21 days post compound exposure (reference value: 44 +/- 1.1 mg)
Coptotermes formosanus [6] = experiment: Antifeedant activity against Coptotermes formosanus placed on 1 % wt/wt compound treated filter paper assessed as filter paper consumption measured 21 days post compound exposure (reference value: 42.4 +/- 4.3 mg)
Coptotermes formosanus [7] = experiment: Antifeedant activity against Coptotermes formosanus placed on 1 % wt/wt compound treated filter paper assessed as filter paper consumption measured 21 days post compound exposure (reference value: 15.9 +/- 10.4 mg)
Coptotermes formosanus [8] = experiment: Termiticidal activity against Coptotermes formosanus placed on 0.5 % wt/wt compound treated filter paper assessed as termite mortality measured 11 days post compound exposure
How it was run: (§1)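 Treated filter paper disks moistened with 100 µL water; 20 C. formosanus workers (third instar or greater) plus 1 soldier per dish from field colonies kept on spruce, ca. 100% RH, 26.6 °C. Daily mortality scored for 3 weeks; cumulative percent mortality from four replicates, each a different colony; water-only controls; ANOVA, protected Fisher LSD (P < 0.05) after arcsine square-root transform.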

Coptotermes formosanus [9] = experiment: Termiticidal activity against Coptotermes formosanus placed on 0.5 % wt/wt compound treated filter paper assessed as termite mortality measured 3 days post compound exposure; how it was run: as §1
Coptotermes formosanus [10] = experiment: Antifeedant activity against Coptotermes formosanus placed on 0.5 % wt/wt compound treated filter paper assessed as filter paper consumption measured 21 days post compound exposure (reference value: 23.6 +/- 13.6 mg)
Coptotermes formosanus [11] = experiment: Termiticidal activity against Coptotermes formosanus placed on 0.5 % wt/wt compound treated filter paper assessed as termite mortality measured 21 days post compound exposure; how it was run: as §1

| SMILES | mortality (Coptotermes formosanus [1]) | mortality (Coptotermes formosanus [2]) | mortality (Coptotermes formosanus [3]) | Activity (Coptotermes formosanus [4]) | Activity (Coptotermes formosanus [5]) | Activity (Coptotermes formosanus [6]) | Activity (Coptotermes formosanus [7]) | mortality (Coptotermes formosanus [8]) | mortality (Coptotermes formosanus [9]) | Activity (Coptotermes formosanus [10]) | mortality (Coptotermes formosanus [11]) |
| --- | --- | --- | --- | --- | --- | --- | --- | --- | --- | --- | --- |
| COC1=CC(=O)C(C)=CC1=O [Coprinin] | 93.3% | 56.7% | 18.3% | 4.2 mg |  |  |  |  |  |  |  |
| CC1=CC(=O)C(C(C)(C)C)=CC1=O | 26.7% | 21.7% | 5% | 68.3 mg |  |  |  |  |  |  |  |
| O=C1C(Cl)=C(Nc2ccccc2)C(=O)C(Cl)=C1Nc1ccccc1 | 60% | 40% | 0% |  | 36.3 mg |  |  |  |  |  |  |
| O=C1C(Cl)=C(Nc2ccc(Cl)cc2)C(=O)C(Cl)=C1Nc1ccc(Cl)cc1 | 86.3% | 62.5% | 10% |  | 22.7 mg |  |  |  |  |  |  |
| COC1=CC(=O)C(c2ccccc2)=CC1=O | 31.7% | 6.7% | 3.3% |  |  | 35.8 mg |  |  |  |  |  |
| COC1=C(OC)C(=O)C(C/C=C(\C)CC/C=C(\C)CC/C=C(\C)CC/C=C(\C)CC/C=C(\C)CC/C=C(\C)CC/C=C(\C)CC/C=C(\C)CCC=C(C)C)=C(C)C1=O [Coenzyme Q9] | 15% | 15% | 15% | 63.9 mg |  |  |  |  |  |  |  |
| CNC1=C(Cl)C(=O)C(NC)=C(Cl)C1=O | 100% | 90% | 8.8% |  | 7.8 mg |  |  |  |  |  |  |
| CCCCCCCCCCC1=C(C)C(=O)C(OC)=C(OC)C1=O [DECYLUBIQUINONE] | 100% | 75% | 13.3% |  |  | 19.3 mg |  |  |  |  |  |
| CCCCCCCCCCCCCC1=C(O)C(=O)C=C(O)C1=O [Rapanone] | 81.7% | 76.7% | 5% |  |  |  | 0.3 mg |  |  |  |  |
| COC1=C(OC)C(=O)C(Cl)=C(Cl)C1=O |  |  |  |  |  |  |  | 8.8% | 2.5% | 19.3 mg | 30% |
| CC1=CC(=O)C=CC1=O [Cresoquinone] | 20% | 11.7% | 1.7% | 22.5 mg |  |  |  |  |  |  |  |
| CC1=C(Br)C(=O)C(Br)=C(Cl)C1=O |  |  |  |  |  |  |  | 22.5% | 2.5% | 26.1 mg | 31.3% |
| COC1=CC(=O)C(OC)=CC1=O | 8.3% | 6.7% | 3.3% | 107 mg |  |  |  |  |  |  |  |
| COC1=C(OC)C(=O)C(C/C=C(\C)CC/C=C(\C)CC/C=C(\C)CCC=C(C)C)=C(C)C1=O [Coenzyme Q4] | 15% | 11.7% | 1.7% | 74.6 mg |  |  |  |  |  |  |  |
| O=C1C=CC(=O)C=C1 [BENZOQUINONE] |  |  |  | 80.7 mg |  |  |  |  |  |  |  |
| COC1=C(OC)C(=O)C(C)=CC1=O [Ubiquinone Qo] | 90% | 81.7% | 75% |  |  | 7.2 mg |  |  |  |  |  |

| SMILES | mortality (Coptotermes formosanus [1]) | mortality (Coptotermes formosanus [2]) | mortality (Coptotermes formosanus [3]) | Activity (Coptotermes formosanus [4]) | Activity (Coptotermes formosanus [5]) | Activity (Coptotermes formosanus [6]) | Activity (Coptotermes formosanus [7]) | mortality (Coptotermes formosanus [8]) | mortality (Coptotermes formosanus [9]) | Activity (Coptotermes formosanus [10]) | mortality (Coptotermes formosanus [11]) |
| --- | --- | --- | --- | --- | --- | --- | --- | --- | --- | --- | --- |
| CC(C)(C)C1=CC(=O)C=CC1=O | 28.3% | 18.3% | 13.3% | 60.4 mg |  |  |  |  |  |  |  |
| COc1ccccc1NC1=C(Cl)C(=O)C(Nc2ccccc2OC)=C(Cl)C1=O | 2.5% | 0% | 1.3% |  | 40.1 mg |  |  |  |  |  |  |
| COc1ccc(NC2=C(Cl)C(=O)C(Nc3ccc(OC)cc3)=C(Cl)C2=O)cc1 | 57.5% | 3.8% | 1.3% |  | 39.8 mg |  |  |  |  |  |  |
| COC1=CC(=O)C(C[P+](c2ccccc2)(c2ccccc2)c2ccccc2)=CC1=O.[Cl-] | 98.3% | 60% | 13.3% |  |  | 5.3 mg |  |  |  |  |  |
| COC1=CC(=O)C=CC1=O | 31.7% | 21.7% | 13.3% | 6.5 mg |  |  |  |  |  |  |  |
| COC1=CC(=O)C=C(OC)C1=O [2,6-DIMETHOXYQUINONE] | 3.3% | 3.3% | 0% | 75.9 mg |  |  |  |  |  |  |  |
| Cc1ccc(C2=CC(=O)C=CC2=O)cc1 | 38.3% | 16.7% | 5% | 43.2 mg |  |  |  |  |  |  |  |
| Cc1ccc(NC2=C(Cl)C(=O)C(Nc3ccc(C)cc3)=C(Cl)C2=O)cc1 | 88.8% | 52.5% | 6.3% |  | 19.1 mg |  |  |  |  |  |  |
| COC1=C(Cl)C(=O)C(Cl)=C(OC)C1=O | 2.5% | 0% | 0% |  | 37.8 mg |  |  |  |  |  |  |
| COC1=C(OC)C(=O)C(C/C=C(\C)CCC=C(C)C)=C(C)C1=O [Coenzyme Q2] | 25% | 15% | 0% | 56.1 mg |  |  |  |  |  |  |  |
| COC1=C(OC)C(=O)C(C/C=C(\C)CC/C=C(\C)CC/C=C(\C)CC/C=C(\C)CC/C=C(\C)CCC=C(C)C)=C(C)C1=O [Coenzyme Q6] | 18.3% | 6.7% | 1.7% | 97.3 mg |  |  |  |  |  |  |  |
| COC1=C(OC)C(=O)C(CCCCCCCCCCO)=C(C)C1=O [IDEBENONE] | 38.3% | 0% | 0% |  |  | 37.9 mg |  |  |  |  |  |
| COc1cccc(NC2=C(Cl)C(=O)C(Nc3cccc(OC)c3)=C(Cl)C2=O)c1 | 33.8% | 1.3% | 0% |  | 34.9 mg |  |  |  |  |  |  |
| COC1=C(OC)C(=O)C(C/C=C(\C)CC/C=C(\C)CC/C=C(\C)CC/C=C(\C)CC/C=C(\C)CC/C=C(\C)CC/C=C(\C)CC/C=C(\C)CC/C=C(\C)CCC=C(C)C)=C(C)C1=O [UBIDECARENONE] | 10% | 10% | 0% | 49.6 mg |  |  |  |  |  |  |  |
| CCCCCCCCCCCC1=C(O)C(=O)C=C(O)C1=O [EMBELIN] | 46.7% | 18.3% | 3.3% | 10.7 mg |  |  |  |  |  |  |  |
| O=C1C(Cl)=C(Nc2cccc([N+](=O)[O-])c2)C(=O)C(Cl)=C1Nc1cccc([N+](=O)[O-])c1 | 90% | 75% | 0% |  | 18.3 mg |  |  |  |  |  |  |
